Consider 27 compounds from ChEMBL document CHEMBL3232993, “Design, synthesis, and structure-activity relationship of a novel series of GluN2C-selective potentiators” (J Med Chem, 2014).

Assay type in all cases: cell-based
For assay [1], the target named is Glutamate NMDA receptor; Grin1/Grin2a (Rattus norvegicus) (UniProt P35439+Q00959). Put plainly: Potentiation of rat recombinant GluN1/GluN2A expressed in Xenopus laevis oocytes assessed as increase in glutamate/glycine-induced current response at 30 uM by two-electrode voltage clamp technique relative to control. The procedure, abridged:
(§1)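 Two-electrode voltage clamp at −40 mV on Xenopus oocytes coexpressing GluN1 with GluN2A, 2B, 2C or 2D. […] Compounds came from 20 mM DMSO stocks, with 0.05–0.5% final DMSO. Some GluN2A oocytes were injected with K-BAPTA to limit current run-up. Recording solution was pH 7.4, 23 °C.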
(In general: In two-electrode clamp one electrode senses voltage and the other passes current.)

Assay [2] addresses Glutamate NMDA receptor; Grin1/Grin2c (Rattus norvegicus) (UniProt P35439+Q00961). The experiment in a line: Potentiation of rat recombinant GluN1/GluN2C expressed in Xenopus laevis oocytes assessed as increase in glutamate/glycine-induced current response at 30 uM by two-electrode voltage clamp technique relative to control. The procedure, abridged:
as §1

For assay [3], the target named is Glutamate NMDA receptor; Grin1/Grin2c (Rattus norvegicus, UniProt P35439+Q00961). The experiment in a line: Potentiation of rat recombinant GluN1/GluN2C expressed in Xenopus laevis oocytes assessed as increase in glutamate/glycine-induced current response by two-electrode voltage clamp technique relative to control.
Assay [4] deals with Glutamate NMDA receptor; Grin1/Grin2b (Rattus norvegicus) (UniProt P35439+Q00960). Put plainly: Potentiation of rat recombinant GluN1/GluN2B expressed in Xenopus laevis oocytes assessed as increase in glutamate/glycine-induced current response at 30 uM by two-electrode voltage clamp technique relative to control. The procedure, abridged: as §1
In assay [5] the target is Ionotropic glutamate receptor NMDA 1/2D (Rattus norvegicus) (UniProt P35439+Q62645). Put plainly: Potentiation of rat recombinant GluN1/GluN2D expressed in Xenopus laevis oocytes assessed as increase in glutamate/glycine-induced current response at 30 uM by two-electrode voltage clamp technique relative to control. Summed up: as §1

One may read the EC50 as the concentration needed to bring the measured effect to its halfway point. Take `COC(=O)c1ccc(C2C(C(C)=O)=C(O)C(=O)N2CCc2c[nH]c3ccccc23)c(Cl)c1` (configuration not stated): the Activity in assay [1] was 103%; in assay [2] it was 139%; in assay [4], 87%; in assay [5], 90%. Besides, the max activation in assay [2] worked out at 191%. Further, in assay [3], the half-maximal effective concentration (EC50) came to 36 µM.
For the compound `CCOC(=O)c1ccc(C2C(C(=O)c3cccnc3)=C(O)C(=O)N2CCc2c[nH]c3ccccc23)cc1` (configuration not stated), the Activity stood at 97% in assay [1], 201% in assay [2], 71% in assay [4] and 83% in assay [5]. The max activation in assay [2] came out at 207%. Moreover, in assay [3], the EC50 is 8.2 µM.
Turning to `CCOC(=O)c1ccc(C2C(C(C)=O)=C(O)C(=O)N2CCc2c(C)[nH]c3ccccc23)cc1` (configuration not stated), the Activity in assay [1] was 108%; in assay [2], 220%; in assay [4], 99%; in assay [5] it was 85%. In addition, the max activation in assay [2] is 265%. Moreover, the concentration for a half-maximal effect (EC50) in assay [3] worked out at 13 µM.
With `COC(=O)c1ccc(C2C(C(C)=O)=C(OC)C(=O)N2CCc2c[nH]c3ccccc23)cc1` (configuration not stated), the Activity came out at 109% in assay [1], 127% in assay [2], 91% in assay [4] and 82% in assay [5]. In addition, in assay [2], the max activation stood at 163%. Also, the EC50 in assay [3] is 37 µM.
As for `COC(=O)c1ccc(C2C(C(=O)c3ccccc3)=C(O)C(=O)N2CCc2c[nH]c3ccccc23)cc1` (configuration not stated), the Activity was determined as 116% in assay [1], 143% in assay [2], 85% in assay [4] and 79% in assay [5]. Besides, in assay [2], the max activation is 161%. For the same compound, in assay [3], the EC50 was 17 µM.
Turning to `COC(=O)c1ccc(C2C(C(=O)c3cccnc3)=C(O)C(=O)N2CCc2c[nH]c3cc(F)ccc23)cc1` (configuration not stated), the Activity in assay [1] was determined as 94%; in assay [2], 163%; in assay [4], 64%; in assay [5], 82%. In addition, the max activation in assay [2] turned out to be 167%. In addition, the EC50 in assay [3] was found to be 13 µM.
For `COC(=O)c1ccc(C2C(C(C)=O)=C(OC(C)=O)C(=O)N2CCc2c[nH]c3ccccc23)cc1` (configuration not stated), the Activity in assay [1] came out at 95%; in assay [2], 120%; in assay [4], 90%; in assay [5], 92%. The max activation in assay [2] stood at 173%. In addition, the EC50 in assay [3] amounted to 52 µM.
For the compound `COC(=O)c1ccc(C2C(C(=O)c3cccnc3)=C(O)C(=O)N2CCc2c[nH]c3cc(Cl)ccc23)cc1` (configuration not stated), the Activity worked out at 93% in assay [1], 170% in assay [2], 66% in assay [4] and 86% in assay [5]. Also, the max activation in assay [2] worked out at 204%. The EC50 in assay [3] came out at 8.5 µM.
Consider `COC(=O)c1ccc(C2C(C(C)=O)=C(O)C(=O)N2CCc2c[nH]c3ccccc23)c(F)c1` (configuration not stated), for which the Activity came to 93% in assay [1], 123% in assay [2], 96% in assay [4] and 91% in assay [5]. For the same compound, in assay [2], the max activation was determined as 155%. The EC50 in assay [3] came to 37 µM.
As for `COC(=O)c1ccc(C2C(C(=O)c3cccc(F)c3)=C(O)C(=O)N2CCc2c[nH]c3ccccc23)cc1` (configuration not stated), the Activity in assay [1] was 98%; in assay [2], 133%; in assay [4], 83%; in assay [5], 78%. Besides, in assay [2], the max activation stood at 136%. Also, in assay [3], the half-maximal effective concentration (EC50) was found to be 11 µM.
Turning to `COC(=O)c1ccc(C2C(C(=O)C(C)(C)C)=C(O)C(=O)N2CCc2c[nH]c3ccccc23)cc1` (configuration not stated), the Activity was determined as 87% in assay [1], 129% in assay [2], 93% in assay [4] and 79% in assay [5]. In assay [2], the max activation worked out at 187%. Also, the EC50 in assay [3] worked out at 52 µM.
Consider `COC(=O)c1ccc(C2C(C(C)=O)=C(O)C(=O)N2CCc2c[nH]c3ccccc23)c(O)c1` (configuration not stated), for which the Activity in assay [1] was 107%; in assay [2] it was 173%; in assay [4] it was 86%; in assay [5] it was 88%. The max activation in assay [2] amounted to 202%. Besides, the half-maximal effective concentration (EC50) in assay [3] came out at 15 µM.
In the case of `COC(=O)c1ccc(C2C(C(C)=O)=C(O)C(=O)N2CCc2c[nH]c3ccccc23)c(C)c1` (configuration not stated), the Activity worked out at 101% in assay [1], 129% in assay [2], 95% in assay [4] and 85% in assay [5]. Further, the max activation in assay [2] came to 165%. The EC50 in assay [3] was determined as 35 µM.
Consider `COC(=O)c1ccc(C2C(C(=O)c3cccc(C)c3)=C(O)C(=O)N2CCc2c[nH]c3ccccc23)cc1` (configuration not stated), for which the Activity in assay [1] is 97%; in assay [2], 122%; in assay [4], 90%; in assay [5], 84%. Also, the max activation in assay [2] is 131%. Further, in assay [3], the concentration giving a half-maximal response (EC50) turned out to be 16 µM.
Turning to `CCOC(=O)c1ccc(C2C(C(=O)c3ccncc3)=C(O)C(=O)N2CCc2c[nH]c3ccccc23)cc1` (configuration not stated), the Activity stood at 109% in assay [1], 223% in assay [2], 91% in assay [4] and 86% in assay [5]. Moreover, the max activation in assay [2] was 245%. Besides, the EC50 in assay [3] was determined as 9.7 µM.
`COC(=O)c1ccc(C2C(C(=O)c3cccnc3)=C(O)C(=O)N2CCc2c[nH]c3c(Cl)cccc23)cc1` (configuration not stated): the Activity in assay [1] is 90%; in assay [2], 127%; in assay [4] it was 85%; in assay [5], 78%. In assay [2], the max activation is 128%. For the same compound, in assay [3], the EC50 was found to be 7 µM.
`COC(=O)c1ccc(C2C(C(=O)c3cccnc3)=C(O)C(=O)N2CCc2c[nH]c3cc(OC)ccc23)cc1` (configuration not stated): the Activity in assay [1] came out at 84%; in assay [2] it was 194%; in assay [4], 98%; in assay [5], 85%. In addition, in assay [2], the max activation turned out to be 204%. The EC50 in assay [3] is 8 µM.
Regarding `CCOC(=O)c1ccc(C2C(C(C)=O)=C(O)C(=O)N2CCc2c[nH]c3ccccc23)cc1` (configuration not stated), the Activity in assay [1] came to 104%; in assay [2] it was 201%; in assay [4], 83%; in assay [5], 91%. In assay [2], the max activation came to 237%. In addition, in assay [3], the 50% effective concentration (EC50) turned out to be 15 µM.
For `CCOC(=O)c1ccc(C2C(C(C)=O)=C(O)C(=O)N2CCc2c[nH]c3ccccc23)c(O)c1` (configuration not stated), the Activity in assay [1] amounted to 110%; in assay [2], 145%; in assay [4] it was 100%; in assay [5], 88%. Also, the max activation in assay [2] was found to be 194%. For the same compound, the half-maximal effective concentration (EC50) in assay [3] is 40 µM.
As to `C=CC(=O)OC1=C(C(C)=O)C(c2ccc(C(=O)OC)cc2)N(CCc2c(C)[nH]c3ccccc23)C1=O` (configuration not stated), the Activity was found to be 106% in assay [1], 125% in assay [2], 104% in assay [4] and 100% in assay [5]. Moreover, the max activation in assay [2] worked out at 208%. Besides, in assay [3], the concentration for a half-maximal effect (EC50) turned out to be 105 µM.
As to `COC(=O)c1ccc(C2C(C(=O)c3ccncc3)=C(O)C(=O)N2CCc2c[nH]c3ccccc23)cc1` (configuration not stated), the Activity in assay [1] is 92%; in assay [2], 186%; in assay [4], 87%; in assay [5], 84%. For the same compound, in assay [2], the max activation is 196%. Further, in assay [3], the EC50 came out at 8.9 µM.
Take `COC(=O)c1ccc(C2C(C(C)=O)=C(O)C(=O)N2CCc2c[nH]c3ccccc23)cc1O` (configuration not stated): the Activity was determined as 81% in assay [1], 123% in assay [2], 79% in assay [4] and 90% in assay [5]. Moreover, the max activation in assay [2] amounted to 151%. In addition, the EC50 in assay [3] turned out to be 29 µM.
As for `CCC(=O)C1=C(O)C(=O)N(CCc2c[nH]c3ccccc23)C1c1ccc(C(=O)OC)cc1` (configuration not stated), the Activity in assay [1] is 85%; in assay [2], 160%; in assay [4], 77%; in assay [5] it was 78%. Besides, the max activation in assay [2] amounted to 204%. The EC50 in assay [3] is 24 µM.
On to `CCCC(=O)OC1=C(C(C)=O)C(c2ccc(C(=O)OC)cc2)N(CCc2c(C)[nH]c3ccccc23)C1=O` (configuration not stated), for which the Activity in assay [1] was 112%; in assay [2], 186%; in assay [4], 93%; in assay [5], 93%. Besides, the max activation in assay [2] is 184%. In assay [3], the concentration for a half-maximal effect (EC50) was found to be 17 µM.
Take `COC(=O)c1ccc(C2C(C(C)=O)=C(O)C(=O)N2CCc2c[nH]c3c(C)cccc23)cc1` (configuration not stated): the Activity in assay [1] was 98%; in assay [2], 121%; in assay [4], 81%; in assay [5], 92%. The max activation in assay [2] came to 139%. Moreover, the concentration giving a half-maximal response (EC50) in assay [3] is 25 µM.
Consider `COC(=O)c1ccc(C2C(C(C)=O)=C(O)C(=O)N2CCc2c[nH]c3ccccc23)c(OC)c1` (configuration not stated), for which the Activity in assay [1] was found to be 102%; in assay [2], 132%; in assay [4] it was 83%; in assay [5], 100%. Further, in assay [2], the max activation turned out to be 183%. For the same compound, the EC50 in assay [3] amounted to 46 µM.
As for `COC(=O)c1ccc(C2C(C(=O)c3cccc(Cl)c3)=C(O)C(=O)N2CCc2c[nH]c3ccccc23)cc1` (configuration not stated), the Activity in assay [1] stood at 107%; in assay [2] it was 145%; in assay [4], 83%; in assay [5] it was 83%. Besides, the max activation in assay [2] was 145%. In addition, the EC50 in assay [3] came out at 8.7 µM.
